Calls of active or inactive are those of the source. The calls are words filed in the database; no cut-off is given here.
Assays:
HepG2 [1] = assay: Cell cycle arrest in human HepG2 cells transfected with p53 siRNA assessed as accumulation at S-phase after 48 hrs by propidium iodide staining based flow cytometry (reference value: 20.37 to 22.8%); format: functional
HepG2 [2] = assay: Induction of apoptosis in human HepG2 cells transfected with p53 siRNA assessed as early apoptotic cells after 24 hrs by Annexin V-FITC/ propidium iodide staining based flow cytometry (reference value: 5.99 to 6.01%); format: functional
HepG2 [3] = assay: Cytotoxicity against human HepG2 cells after 48 hrs by MTT assay; format: functional, cell-based; details: HepG2, 48 h
Summary of the method: (§1)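 MTT cytotoxicity assay run against HepG2 and BEL-7404 liver cancer, SK-OV-3 ovarian, NCI-H460 large-cell lung cancer and HL-7702 normal liver cells. 5-fluorouracil and cisplatin served as positive controls. IC50 is given as mean ± SD of three repeat experiments.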

SK-OV-3 = assay: Cytotoxicity against human SKOV3 cells after 48 hrs by MTT assay; format: functional, cell-based; details: SK-OV-3, 48 h; summary of the method: as §1
NCI-H460 [4] = assay: Cytotoxicity against human NCI-H460 cells after 48 hrs by MTT assay; format: functional, cell-based; details: NCI-H460, 48 h; summary of the method: as §1
BEL-7404 tumor cell line [5] = assay: Cytotoxicity against human Bel7404 cells after 48 hrs by MTT assay; format: functional, cell-based; details: BEL-7404, 48 h; summary of the method: as §1
L02 = assay: Cytotoxicity against human HL-7702 cells after 48 hrs by MTT assay; format: cell-based; details: L02, 48 h; summary of the method: as §1
Mus musculus [6] = assay: Toxicity in Kunming mouse assessed as change in body weight at 50 mg/kg/day, ip for 14 consecutive days measured daily during compound dosing; format: organism-based; details: in vivo
Summary of the method: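 Kunming mice dosed intraperitoneally at 50 mg/kg per day for 14 consecutive days, compound dissolved in 5% v/v DMSO/saline; body weight recorded daily as a systemic toxicity parameter against a control group; six mice per group.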

Mus musculus [7] = assay: Toxicity in Kunming mouse assessed as signs of peritonitis or damage to heart at 50 mg/kg/day, ip for 14 consecutive days by microscopic method; format: organism-based; details: in vivo
Summary of the method: (§2)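 Kunming mice given 50 mg/kg/day ip in 5% v/v DMSO/saline for 14 days; kidney, heart and liver harvested, sectioned for pathology slices and examined microscopically for peritonitis or organ damage versus control mice.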

Mus musculus [8] = assay: Toxicity in Kunming mouse assessed as signs of peritonitis or damage to liver at 50 mg/kg/day, ip for 14 consecutive days by microscopic method; format: organism-based; details: in vivo; summary of the method: as §2
Mus musculus [9] = assay: Toxicity in Kunming mouse assessed as signs of peritonitis or damage to kidney at 50 mg/kg/day, ip for 14 consecutive days by microscopic method; format: organism-based; details: in vivo; summary of the method: as §2
NCI-H460 [10] = assay: Antitumor activity against human NCI-H460 cells xenografted in Balb/c nude mouse assessed as relative tumor volume increment rate at 50 mg/kg, ip bid for 13 days measured on day 14 post last dose relative to control; format: functional
Summary of the method: (§3)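 SPF BALB/c nude mice carrying NCI-H460 xenografts were randomly grouped and given 25 or 50 mg/kg. Vehicle (5% DMSO in saline, v/v) and cisplatin 2 mg/kg were the controls, n = 6 per group. Tumour volume was followed to give the relative tumour increment rate (T/C, %). Tumours were harvested and weighed on day 14 to give the weight inhibitory rate.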

NCI-H460 [11] = assay: Antitumor activity against human NCI-H460 cells xenografted in Balb/c nude mouse assessed as relative tumor volume increment rate at 25 mg/kg, ip bid for 13 days measured on day 14 post last dose relative to control; format: functional; summary of the method: as §3
NCI-H460 [12] = assay: Antitumor activity against human NCI-H460 cells xenografted in Balb/c nude mouse assessed as tumor growth inhibition at 25 mg/kg, ip bid for 13 days measured on day 14 post last dose relative to control; format: functional; details: read-out: TGI; summary of the method: as §3
NCI-H460 [13] = assay: Antitumor activity against human NCI-H460 cells xenografted in Balb/c nude mouse assessed as tumor growth inhibition at 50 mg/kg, ip bid for 13 days measured on day 14 post last dose relative to control; format: functional; details: read-out: TGI; summary of the method: as §3
Mus musculus [14] = assay: Toxicity in Balb/c nude mouse xenografted with human NCI-H460 cells assessed as change in body weight at 25 to 50 mg/kg, ip bid for 13 days; format: organism-based; details: in vivo, 312 h
Summary of the method: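 SPF BALB/c nude mice bearing NCI-H460 xenografts, randomized and given 25 or 50 mg/kg in 5% DMSO/saline vehicle, with cisplatin 2 mg/kg as positive control; body weight tracked over the 13-day treatment; n = 6.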

BEL-7404 tumor cell line [15] = assay: Antitumor activity against human Bel7404 cells xenografted in Balb/c nude mouse assessed as tumor growth inhibition at 25 mg/kg, ip bid for 20 days measured on day 21 post last dose relative to control; format: functional; details: BEL-7404, ip, read-out: TGI
NCI-H460 [16] = assay: Antitumor activity against human NCI-H460 cells xenografted in Balb/c nude mouse assessed as induction of necrosis at 25 to 50 mg/kg, ip bid for 13 days measured on day 14 post last dose by hematoxylin and eosin staining based microscopic method; format: functional, organism-based
Mus musculus [17] = assay: Downregulation of Bcl2 protein expression in tumor tissues of Balb/c nude mouse xenografted with human NCI-H460 cells at 25 to 50 mg/kg, ip bid for 13 days measured on day 14 by Western blot analysis; format: functional, organism-based
Mus musculus [18] = assay: Upregulation of cytochrome-c expression in tumor tissues of Balb/c nude mouse xenografted with human NCI-H460 cells at 25 to 50 mg/kg, ip bid for 13 days measured on day 14 by Western blot analysis; format: functional, organism-based
Summary of the method: (§4)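 Tumors from NCI-H460 xenografted BALB/c nude mice (25 or 50 mg/kg, vehicle 5% DMSO in saline) collected at day 14; protein levels in tumor tissue determined by western blot versus vehicle control.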

Mus musculus [19] = assay: Effect on caspase-3 protein expression in tumor tissues of Balb/c nude mouse xenografted with human NCI-H460 cells at 25 to 50 mg/kg, ip bid for 13 days measured on day 14 by Western blot analysis; format: functional, organism-based
Mus musculus [20] = assay: Upregulation of caspase-9 protein expression in tumor tissues of Balb/c nude mouse xenografted with human NCI-H460 cells at 25 to 50 mg/kg, ip bid for 13 days measured on day 14 by Western blot analysis; format: functional, organism-based; summary of the method: as §4
HepG2 [21] = assay: Cell cycle arrest in human HepG2 cells transfected with p53 siRNA assessed as accumulation at G1-phase after 48 hrs by propidium iodide staining based flow cytometry (reference value: 55.48 to 56.24%); format: functional
HepG2 [22] = assay: Cell cycle arrest in human HepG2 cells transfected with p53 siRNA assessed as accumulation at G2-phase after 48 hrs by propidium iodide staining based flow cytometry (reference value: 21.72 to 23.39%); format: functional
HepG2 [23] = assay: Induction of apoptosis in human HepG2 cells transfected with p53 siRNA assessed as live cells after 24 hrs by Annexin V-FITC/ propidium iodide staining based flow cytometry (reference value: 69.9 to 70.3%); format: functional
HepG2 [24] = assay: Induction of apoptosis in human HepG2 cells transfected with p53 siRNA assessed as late apoptotic cells after 24 hrs by Annexin V-FITC/ propidium iodide staining based flow cytometry (reference value: 7.99 to 8.6%); format: functional
HepG2 [25] = assay: Induction of apoptosis in human HepG2 cells transfected with p53 siRNA assessed as necrotic apoptotic cells after 24 hrs by Annexin V-FITC/ propidium iodide staining based flow cytometry (reference value: 15.6 to 15.7%); format: functional
HepG2 [26] = assay: Induction of apoptosis in human HepG2 cells after 24 hrs by Annexin V-FITC/ propidium iodide staining based flow cytometry; format: functional, cell-based

Compound | Activity (HepG2 [1]) | Activity (HepG2 [2]) | IC50 (HepG2 [3]) | IC50 (SK-OV-3) | IC50 (NCI-H460 [4]) | IC50 (BEL-7404 tumor cell line [5]) | IC50 (L02) | Activity (Mus musculus [6]) | Activity (Mus musculus [7]) | Activity (Mus musculus [8]) | Activity (Mus musculus [9]) | T/C (NCI-H460 [10]) | T/C (NCI-H460 [11]) | inhibition in vivo at 25 mg/kg (NCI-H460 [12]) | inhibition in vivo at 50 mg/kg (NCI-H460 [13]) | Activity (Mus musculus [14]) | Activity (NCI-H460 [16]) | Activity (Mus musculus [17]) | Activity (Mus musculus [18]) | Activity (Mus musculus [19]) | further results
O=c1[nH]c2cc3c(cc2cc1-c1nc2cc(Cl)ccc2[nH]1)OCO3 | 6.86% | 11.2% | 10.6 µM | 24.7 µM | 30.4 µM | 9.06 µM | > 100 µM | Non-Toxic | Non-Toxic | Non-Toxic | Non-Toxic | 38.1% | 48.8% | 46.2% | 55.1% | Non-Toxic | Active | Active | Active | inactive | inhibition in vivo at 25 mg/kg (BEL-7404 tumor cell line [15]): 41.2%; Activity (Mus musculus [20]): Active; Activity (HepG2 [21]): 74.18%; Activity (HepG2 [22]): 18.96%; Activity (HepG2 [23]): 74.6%; Activity (HepG2 [24]): 7.96%; Activity (HepG2 [25]): 6.29%
O=c1[nH]c2ccccc2cc1-c1nc2cc(Cl)ccc2[nH]1 | 20.84% | 11.5% | 8.45 µM | 10.5 µM | 14.7 µM | 16.5 µM | > 100 µM | Non-Toxic | Non-Toxic | Non-Toxic | Non-Toxic | 30.7% | 40.6% | 51.9% | 66.9% | Non-Toxic | Active | Active | Active | inactive | Activity (HepG2 [26]): Dose-dependent effect; Activity (Mus musculus [20]): Active; Activity (HepG2 [21]): 46.86%; Activity (HepG2 [22]): 32.3%; Activity (HepG2 [23]): 74.8%; Activity (HepG2 [24]): 7.62%; Activity (HepG2 [25]): 6.08%
